# Screening data from PubChem.
# STK33 inh: inhibitors of purified STK33 kinase, primary screen, biochemical, ADP-Glo luminescence, homogeneous, cell-free; AID 2661, 2010; MBP phosphorylation; Serine/threonine-protein kinase 33 (Homo sapiens), Q9BYT3; inhibition, % at 10 µM; 0.073% of 320,000 active;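 active = inhibition at or above 25%, using the most active replicate where run in duplicate; inactive = inhibition below 25%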
# Target sequence (Q9BYT3 whole entry, looked up): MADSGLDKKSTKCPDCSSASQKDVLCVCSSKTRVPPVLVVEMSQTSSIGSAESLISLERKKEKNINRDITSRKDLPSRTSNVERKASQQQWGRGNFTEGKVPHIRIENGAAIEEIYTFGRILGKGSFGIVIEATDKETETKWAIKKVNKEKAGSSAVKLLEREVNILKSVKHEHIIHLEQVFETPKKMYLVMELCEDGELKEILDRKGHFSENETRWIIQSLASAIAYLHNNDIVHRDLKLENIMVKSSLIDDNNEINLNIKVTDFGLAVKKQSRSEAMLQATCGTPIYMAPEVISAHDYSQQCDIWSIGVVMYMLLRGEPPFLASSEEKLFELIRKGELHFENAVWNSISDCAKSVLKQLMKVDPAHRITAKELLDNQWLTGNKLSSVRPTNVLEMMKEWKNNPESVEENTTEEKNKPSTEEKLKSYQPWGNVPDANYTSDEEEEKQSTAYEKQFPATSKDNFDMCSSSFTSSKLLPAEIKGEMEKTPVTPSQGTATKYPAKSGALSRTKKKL
# GSK3B inh: human GSK3beta kinase inhibitors, primary screen, biochemical, cell-free homogeneous, HTS; Glycogen synthase kinase-3 beta (Homo sapiens), P49841; GST-GSK3beta kinase, ADP-Glo luminescence, 60 min; stronger effect = lower value; activity score (negative = inhibition), % at 10 µM; 0.038% of 300,000 active;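 active = more than half of replicate wells score below -50%, meaning over 50% inhibition versus plate controls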;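 note: 0% = median DMSO wells and -100% = median GW8510 positive control wells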
#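 Test system: GST-tagged human GSK3beta kinase, cell-free; evaluation: activity score scaled between in-plate DMSO and GW8510 controls; measured by: ADP-Glo luminescence; incubation: 60 min reaction, RT; benchmarks: DMSO and 20 µM GW8510; reagent: peptide substrate plus 25 µM ATP (final); medium: Tris/MgCl2 kinase buffer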
# GSK3 alpha inh: blockers of GSK3A enzyme activity – biochemical, luminescence, cell-free homogeneous, HTS, primary screen. Glycogen synthase kinase-3 alpha (Homo sapiens), P49840. GSK-3 alpha kinase, ADP-Glo luminescence, 60 min. inhibition, % at 10 µM. 0.1% of 320,000 active;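 active = more than half of replicates show inhibition above 20%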;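 note: GST-tagged GSK-3 alpha with peptide substrate and 25 µM ATP; 0% = DMSO neutral wells and 100% = GW8510 positive control wells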
# DYRK1A inh: rat Dyrk1A kinase inhibitors, primary screen, biochemical, single point, plate reader | Dual specificity tyrosine-phosphorylation-regulated kinase 1A (Rattus norvegicus), Q63470 | ADP-Glo luminescence, NFATc1 peptide | inhibition, % at 12.5 µM | 0.43% of 310,000 active | AID 504441, 2011; in the data active = inhibition above about 50%;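 note: plate controls were vehicle with enzyme for no effect and no enzyme for full effect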
# AI-2 QS modul: Vibrio harveyi AI-2 quorum sensing modulators, primary screen, JMH597 strain, luminescence/OD600 ratio | Vibrio harveyi JMH597 AI-2 luminescence/OD600 ratio, 9 h; stronger effect = lower value; strain lacks LuxN and CqsS sensors; 0 = neutral-control median | activity change, % at 7.5 µM | 0.4% of 300,000 active | AID 2094, 2009; in the data active = activity change below about -75%, passing the limit was not always enough;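 note: luminescence divided by OD600 gain over 9 h not by final OD600 alone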
# Rce1 inhib: yeast Rce1p protease inhibitors, primary screen, biochemical, fluorescence, cell-free homogeneous; CAAX prenyl protease 2 (Saccharomyces cerevisiae (strain ATCC 204508 / S288c)), Q03530; yeast membranes, quenched prenylated peptide cleavage fluorescence; calls only; 0.27% of 290,000 active;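 active = fall in fluorescence gain of 50% or more versus controls, with final raw signal at or below 3038400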;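 note: plate controls were neutral control wells for no effect and wells lacking membranes for full effect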
# Starred values were filed as active, the others as inactive; i = inactive; nt = not tested or not shown; + = active, no number. Rows were chosen to be rich in hits. Some 0.99% of all compounds tested hit in one or more screens of this group.
SMILES,STK33 inh,GSK3B inh,GSK3 alpha inh,DYRK1A inh,AI-2 QS modul,Rce1 inhib
CCOc1ccc(CCNC(=O)COC(=O)c2cc(=O)[nH]c3ccccc23)cc1OCC,-1,0,-3,3,8,i
CC(C)Cc1nnc(NC(=O)c2ccc3c(c2)OCCO3)s1,2,nt,6,1,nt,nt
CC(=O)Nc1ccc(C(=O)OCc2ccc(Cl)c(Cl)c2)cc1,0,-3,0,-2,-85*,i
CCOc1ccc(N(Cc2ccc(OC)c(OC)c2)C(=O)c2ccco2)cc1,-2,0,-1,-1,-1,i
Oc1ccccc1N=Nc1ccccc1O,nt,2,nt,-2,25,i
CCC(COC)NC(=O)CCc1nnc(Cc2cccc(C(F)(F)F)c2)o1 (stereo not drawn),0,0,3,-6,9,+
CN1CC(=O)N(CC(=O)Nc2ccc(SC(F)F)cc2)C1=O,-2,0,-2,8,-86*,i
CCc1ccccc1Oc1coc2cc(O)ccc2c1=O,0,2,0,-6,13,i
O=C(O)CCn1cc(/C=N/O)c(-c2cccc([N+](=O)[O-])c2)n1,8,-66*,78*,14,5,i
COc1ccc(C2C3=C(CC(C)(C)CC3=O)Nc3n[nH]c(C)c32)cc1 (stereo not drawn),2,-33,41,3,7,+
CC1CC(C)CN(C(=O)COC(=O)COc2ccc(C#N)cc2)C1 (stereo not drawn),-3,nt,1,2,nt,nt
O=C(Sc1n[nH]c(=O)[nH]c1=O)c1ccccc1,nt,nt,nt,7,nt,nt
C/C(NCCCn1ccnc1)=C(\C#N)C(N)=O,-1,-22,51*,6,21,i
CN(C)Cc1c(C(=O)N/N=C/c2ccoc2)nnn1-c1nonc1N,1,-1,0,25,22,nt
O=C(CSc1nc(-c2ccccc2)cs1)NCCCN1CCCC1=O,-3,nt,-2,5,nt,nt
CC(=O)N(C)c1ccc(N=Cc2c(O)ccc3ccccc23)cc1,62*,-2,1,-4,-5,i
CC1CCC/C(=C\Nc2ccccc2C(=O)O)C1=O (stereo not drawn),0,1,-3,8,48,+
C#CCOCCOCCOCCNc1nc(N2CCN(C(=O)[C@H](CC(N)=O)n3cc([C@@H](N)C(C)C)nn3)CC2)nc(N2CCN(C(=O)[C@H](CC(N)=O)n3cc([C@@H](N)C(C)C)nn3)CC2)n1,0,nt,-2,1,nt,nt
c1ccc(CNc2nc(NCc3ccccc3)c3ccccc3n2)cc1,2,1,2,-3,26,+
Cc1ccc(NS(=O)(=O)N2CCCCC2)cc1,nt,nt,nt,2,nt,nt
Oc1ccc(-c2nc3ccccn3c2NCc2ccco2)cc1,1,0,1,38,11,+
Cc1nc2c(C)cccn2c(=O)c1NC(=O)COc1ccccc1,0,2,0,nt,242,+
COc1cc(NC(=O)C/C(C)=N/NC(=O)c2cccc(O)c2)c(OC)cc1Cl,0,-3,1,7,9,+
Cc1cc(NC(=O)CCSc2ccccc2)ccc1Br,0,-2,-3,5,-87*,i
N#CC(/C(=N/S(=O)(=O)c1cccs1)c1ccccc1)c1nc2ccccc2[nH]1 (stereo not drawn),-2,-8,0,0,14,+
SMILES,STK33 inh,GSK3B inh,GSK3 alpha inh,DYRK1A inh,AI-2 QS modul,Rce1 inhib
CCOC(=O)C1=C(C)OC(N)=C(C#N)C1c1cc2c(cc1[N+](=O)[O-])OCO2 (stereo not drawn),2,-1,nt,8,23,+
NC(=O)N/N=C/c1c(O)ccc2oc3c(c12)CCCC3,75*,-6,85*,15,0,i
Cc1cc(NC(=O)COC(=O)c2nccnc2N)n(-c2ccccc2)n1,-1,1,15,nt,34,+
Cc1cc(OCCN2CCN(S(=O)(=O)c3ccccc3F)CC2)ccc1C(C)C,0,nt,-6,nt,nt,nt
CC(C)CC(=O)Nc1ncc([N+](=O)[O-])s1,1,-1,80*,14,-1,i
O=C1NC(c2ccc(Br)cc2)Nc2ccccc21 (stereo not drawn),nt,2,nt,1,-1,+
CC(=O)c1sc(NC(=O)c2ccco2)nc1-c1ccccc1,-1,2,-1,4,2,i
O=C1CCC(C(=O)N2CCCO2)CN1Cc1cccc(C(F)(F)F)c1 (stereo not drawn),nt,-1,nt,-2,6,i
COc1cccc(-c2nn(C)c3sc(C(=O)NCCCN(C)Cc4ccccc4)cc23)c1,1,-2,2,28,10,i
CCCCC(=O)Nc1ncc([N+](=O)[O-])s1,-1,-61*,81*,15,-29,i
CN(C)CCN(C(=O)c1ccc2ccccc2c1)c1nc2ccc(F)cc2s1,0,1,0,0,11,+
O=C(/C=C/c1cn(-c2ccccc2)nc1-c1ccccc1)Nc1ccc(C(=O)O)cc1,-2,2,-1,13,37,i
CCC(=O)OC1(C)C(=O)C2=COC(c3ccc(OC)cc3)=CC2=C(Br)C1=O (stereo not drawn),0,2,4,0,3,i
Oc1ccc(/C=N/Nc2ccnc3cc(Cl)ccc23)cc1O,67*,1,1,8,5,i
CN(Cc1ccc(Br)s1)C(=O)CNC(=O)c1ccc2c(c1)OCO2,-1,nt,-3,nt,nt,nt
O=C1COc2ccc(N3C(=O)C=CC3=O)cc2N1,1,3,1,nt,-81*,i
CC(C)(C)c1cc(CSC(=S)NC2CCS(=O)(=O)C2)c(Br)c(C(C)(C)C)c1 (stereo not drawn),-1,-2,0,-1,36,i
Cc1cc(Cl)n2c(nc3cc(F)c(F)cc32)c1C#N,nt,2,nt,nt,-96*,i
CSCC(=O)NC1CCCc2c1cnn2-c1ccc(C)c(C)c1 (stereo not drawn),-1,5,0,12,-2,i
CCN1C(=O)[C@H]2[C@@H](c3ccc(-c4ccccc4)cc3)N[C@@](CC(C)C)(C(=O)OC)[C@H]2C1=O,0,-26,1,3,19,i
